Reference: the EternaBench riboswitch data

Tested on: MS2 coat protein
Assay: apparent Kd, MS2 coat protein; higher = weaker binding; RNA-MaP array; tryptophan 2.4 mM where present
Procedure, shortened: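 Designs on Illumina sequencing-chip clusters, transcribed by stalled E. coli RNA polymerase, were exposed to SNAP-549-labelled MS2 coat protein in doubling steps from 0.7 or 1.5 nM up to 3 µM, without and then with constant ligand. The buffer held 100 mM Tris-HCl pH 7.5, 80 mM KCl, 4 mM MgCl2, BSA, DTT, yeast tRNA and Tween-20. Apparent Kd values are medians of filtered per-cluster binding-curve fits to green signal normalised to red-channel RNA signal and control-cluster median Fmax.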

[1] = designed as: ON switch for tryptophan, no ligand
[2] = ligand present: tryptophan, designed as: ON switch for tryptophan
[3] = designed as: OFF switch for tryptophan, no ligand
[4] = ligand present: tryptophan, designed as: OFF switch for tryptophan

Sequence	apparent Kd [1] [nM]	apparent Kd [2] [nM]	apparent Kd [3] [nM]	apparent Kd [4] [nM]
UAUCUACAUGAAUAGGUUAUUCGAUUAUUUCGAGGACCGGUACGGCCGCCACUCGUUAACAUAUACAUGAGGAUCACCCAUGUUA	16.9	15.9	–	–
ACCUGCGUUUGUUUCUUUCUGACGCAGGUUCGAGGACCGGUACGGCCGCCACUCGGACAUGAGGAUCACCCAUGUUUGAAAUGGG	–	–	253	227
AAUCGUAAGGCGGCCGCCACUACACAUGAGGAUCACCCAUGUCUCGCAGGCUUGCGUUGGGAUAGUAGGACCGGGCCAGUAAUAA	–	–	25.1	21.8
AUCUUUGGCGAUCUGGGAAAACCAGAUCGACGAGGACCGGUACGGCCGCCACUCGUGUAUAAUAUACAUGAGGAUCACCCAUGUA	47.5	30.5	–	–
UGUGUGUGACCAGGAAAUGGUCACACACAGCGAGGACCGGUACGGCCGCCACUCGGCCGUACAUGAGGAUCACCCAUGUCGGGUA	674	741	–	–
GGAUAGGACACGGCCGCCACUGCCUAGGAUACUAGCAACAUUUGGGUACAUGAGGAUCACCCAUGUAGGACCGGGUGUCCUAUCG	–	–	49.2	53.9
CGAUAUAUAGCGGCCGCCACUUACUCAUGAGGUAACAACAUGAGGAUCACCCAUGUUUGAGGAUCAAGGACCGGGCUAUGUAUCG	27.4	18	–	–
GGUAUAUAGGCGGCCGCCACUGAUUUUCAUAUAUAUAUAACAUGAGGAUCACCCAUGUAGAUAUACAGGACCGGGCCUAUAUAUU	14.9	12.8	–	–
GAUAUGGAAACAUGUCAGAUCCUUACCGGUCGAGGACCGGUACGGCCGCCACUCGGAAAUAUUGUACAUGAGGAUCACCCAUGUA	–	–	13.7	14.5
